In series [1] the test system is Plasmodium falciparum. The series can be described thus: Antiplasmodial activity against Plasmodium falciparum assessed as inhibition of [3H]hypoxanthine incorporation after 48 hrs. The format is functional, organism-based. The method in brief: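 P. falciparum Nigerian strain blood stages, modified Desjardins microtiter test; drug contact one parasite cycle (48 h); growth read as [³H]hypoxanthine incorporation into nucleic acids; IC50 = concentration giving 50% growth inhibition.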

The subject of series [2] is Mus musculus. Kind of series: Prodrug conversion in ip dosed Swiss mouse assessed as albitiazolium bromide formation administered QD for 4 days. Type of series: ADME, organism-based. The conditions noted are these: in vivo, 96 h.
Series [3] relates to Plasmodium vinckei petteri. Kind of series: Antimalarial activity against Plasmodium vinckei petteri 279BY infected in ip dosed Swiss mouse assessed as reduction in parasitemia administered QD for 4 days measured on day 5. Type of series: functional. In short, it runs like this: (§1)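 P. vinckei-infected mice, 4-day suppressive test, dosing once daily for 4 days by ip or oral route; vehicle DMSO for both routes except some compounds given in 0.9% NaCl (ip) or water (po); ED50 = dose inhibiting in vivo parasite growth by 50%.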

Series [4] deals with Plasmodium vinckei petteri. Kind of series: Ratio of ED50 for Plasmodium vinckei petteri 279BY infected in […] dosed Swiss mouse. Type of series: functional.
Series [5] has as its system Plasmodium vinckei petteri. Kind of series: Antimalarial activity against Plasmodium vinckei petteri 279BY infected in po dosed Swiss mouse assessed as reduction in parasitemia administered QD for 4 days measured on day 5. The format is functional. In short, it runs like this:
as §1

Series [6] has as its system Mus musculus. Kind of series: Prodrug conversion in po dosed Swiss mouse assessed as albitiazolium bromide formation administered QD for 4 days. The format is ADME, organism-based. The note with it: in vivo, 96 h.
The nature of series [7]: Aqueous solubility of the compound. The format is physicochemical. The note with it: water.

For `CSS/C(CCO)=C(/C)N(C=O)CCCCCCCCCCCCN(C=O)/C(C)=C(/CCO)SSC`, the IC50 in series [1] is 6 nM. The Drug metabolism result in series [2] and in series [6] was “Active” in each case. In addition, the ED50 in series [3] turned out to be 0.4 mg/kg; in series [5], 15 mg/kg. Moreover, the “Ratio ED50” value in series [4] is 2.7.
Regarding `CCSS/C(CCO)=C(/C)N(C=O)CCCCCCCCCCCCN(C=O)/C(C)=C(/CCO)SSCC`, the half-maximal inhibitory concentration (IC50) in series [1] came out at 5.4 nM. The Drug metabolism result in series [2] is on record as “Active”. The 50% effective dose (ED50) in series [3] worked out at 1.1 mg/kg; in series [5], 44 mg/kg. Also, the “Ratio ED50” value in series [4] is recorded as 2.5.
Regarding `C/C1=C(\CCOC(=O)[C@@H](N)CCCCN)SS/C(CCOC(=O)[C@@H](N)CCCCN)=C(/C)N(C=O)CCCCCCCCCCCCN1C=O.Cl.Cl`, the IC50 in series [1] amounted to 130 nM. Besides, in series [2], the Drug metabolism entry is “Active”. Besides, the 50% effective dose (ED50) in series [3] was 0.9 mg/kg; in series [5], 50 mg/kg. The “Ratio ED50” value in series [4] worked out at 1.8. Besides, in series [7], the solubility is 27 mg/mL.
Consider `C/C(=C(\CCOP1(=O)OCc2ccccc2O1)SSCc1ccccc1)N(C=O)CCCCCCCCCCCCN(C=O)/C(C)=C(/CCOP1(=O)OCc2ccccc2O1)SSCc1ccccc1` (centres undefined), for which, in series [1], the IC50 was determined as 865 nM. Also, the 50% effective dose (ED50) in series [3] was above 5 mg/kg; in series [5], above 90 mg/kg.
Regarding `CCCSS/C(CCO)=C(/C)N(C=O)CCCCCCCCCCCCN(C=O)/C(C)=C(/CCO)SSCCC`, the concentration for half-maximal inhibition (IC50) in series [1] was 1.3 nM. Further, the Drug metabolism entry in series [2] is on record as “Active”. Also, the ED50 in series [3] was 0.5 mg/kg; in series [5] it was above 54 mg/kg.
`CSS/C(CCOC(=O)[C@@H](N)CCCCN)=C(/C)N(C=O)CCCCCCCCCCCCN(C=O)/C(C)=C(/CCOC(=O)[C@@H](N)CCCCN)SSC.Cl.Cl`: the IC50 in series [1] turned out to be 120 nM. Further, the Drug metabolism result in series [2] was “Active”. The ED50 in series [3] was found to be 1 mg/kg; in series [5], 44 mg/kg. The “Ratio ED50” value in series [4] came to 2.3. The solubility in series [7] came to 27 mg/mL.
With `CCSS/C(CCOP1(=O)OCc2ccccc2O1)=C(/C)N(C=O)CCCCCCCCCCCCN(C=O)/C(C)=C(/CCOP1(=O)OCc2ccccc2O1)SSCC` (centres undefined), the IC50 in series [1] was 520 nM. In addition, the Drug metabolism entry in series [2] is reported as “Active”. In addition, the results for the ED50 in series [3] and in series [5] were 5 mg/kg and above 90 mg/kg, respectively.
With `C/C(=C(\CCO)SSCc1ccccc1)N(C=O)CCCCCCCCCCCCN(C=O)/C(C)=C(/CCO)SSCc1ccccc1`, the half-maximal inhibitory concentration (IC50) in series [1] stood at 14.4 nM. Also, the Drug metabolism entry in series [2] is reported as “Active”. The ED50 was found to be 1.3 mg/kg in series [3] and 80 mg/kg in series [5]. Further, in series [4], the “Ratio ED50” value is given as 1.6.
For the molecule `C/C(=C(\CCOP(=O)([O-])[O-])SSCc1ccccc1)N(C=O)CCCCCCCCCCCCN(C=O)/C(C)=C(/CCOP(=O)([O-])[O-])SSCc1ccccc1.[Li+].[Li+].[Li+].[Li+]`, in series [1], the IC50 amounted to 4400 nM. The Drug metabolism entry in series [2] is “Active”. The ED50 in series [3] is 3 mg/kg; in series [5], above 90 mg/kg.
For `Cc1c(CCOP(=O)(O)O)sc[n+]1CCCCCCCCCCCC[n+]1csc(CCOP(=O)(O)O)c1C`, in series [1], the IC50 came out at 6.65 nM. The results for the 50% effective dose (ED50) in series [3] and in series [5] were 0.34 mg/kg and 34 mg/kg, respectively. For the same molecule, the “Ratio ED50” value in series [4] is 1.
In the case of `C/C1=C(\CCO)SS/C(CCO)=C(/C)N(C=O)CCCCCCCCCCCCN1C=O`, the IC50 in series [1] is 65 nM. The Drug metabolism result in series [2] is given as “Active”. The ED50 worked out at 0.9 mg/kg in series [3] and 22 mg/kg in series [5].
As to `Cc1c(CCO)sc[n+]1CCCCCCCCCCCC[n+]1csc(CCO)c1C.[Br-].[Br-]` [ALBITIAZOLIUM BROMIDE], the ED50 in series [3] worked out at 0.2 mg/kg; in series [5], 13 mg/kg. Also, the “Ratio ED50” value in series [4] was 1.5.
As for `CSS/C(CCOC(=O)[C@@H](N)C(C)C)=C(/C)N(C=O)CCCCCCCCCCCCN(C=O)/C(C)=C(/CCOC(=O)[C@@H](N)C(C)C)SSC.Cl`, the 50% inhibitory concentration (IC50) in series [1] stood at 160 nM. For the same molecule, the Drug metabolism result in series [2] was “Active”. In addition, the ED50 in series [3] amounted to 1 mg/kg; in series [5], 58 mg/kg. Further, in series [4], the “Ratio ED50” value was found to be 1.7.
As for `CCN(CC)CCCC(C)Nc1ccnc2cc(Cl)ccc12` (centres undefined) [CHLOROQUINE], the figures for the ED50 in series [3] and in series [5] were 1.1 mg/kg and 3.4 mg/kg, respectively.
For `C/C1=C(\CCOC(=O)[C@@H](N)C(C)C)SS/C(CCOC(=O)[C@@H](N)C(C)C)=C(/C)N(C=O)CCCCCCCCCCCCN1C=O.Cl`, the IC50 in series [1] stood at 590 nM. Further, the Drug metabolism result in series [2] is “Active”. The ED50 in series [3] was 1 mg/kg; in series [5] it was 37 mg/kg. Also, in series [4], the “Ratio ED50” value amounted to 4.1.
Turning to `CCOP(=O)(OCC)OCC/C(SSCC)=C(\C)N(C=O)CCCCCCCCCCCCN(C=O)/C(C)=C(/CCOP(=O)(OCC)OCC)SSCC`, in series [1], the 50% inhibitory concentration (IC50) is 61.7 nM. The ED50 in series [3] is above 1 mg/kg; in series [5], above 90 mg/kg.
Take `CCSS/C(CCOP(=O)([O-])[O-])=C(/C)N(C=O)CCCCCCCCCCCCN(C=O)/C(C)=C(/CCOP(=O)([O-])[O-])SSCC.[Li+].[Li+].[Li+].[Li+]`: in series [1], the half-inhibitory concentration (IC50) is 5700 nM. Also, the Drug metabolism result in series [2] is listed as “Active”. The median effective dose (ED50) in series [3] was 1.1 mg/kg; in series [5], 60 mg/kg. Moreover, in series [4], the “Ratio ED50” value amounted to 1.8.
`CC(=O)OCC/C1=C(\C)N(C=O)CCCCCCCCCCCCN(C=O)/C(C)=C(/CCOC(C)=O)SS1`: the 50% inhibitory concentration (IC50) in series [1] turned out to be 24 nM. Besides, the Drug metabolism result in series [2] was “Active”. Besides, the 50% effective dose (ED50) is 1 mg/kg in series [3] and 7.3 mg/kg in series [5]. In addition, the “Ratio ED50” value in series [4] came out at 13.7.

Usually IC50 stands for the midpoint of a concentration-inhibition curve. In general, ED50 refers to the midpoint of the dose-response relation. By solubility is commonly meant the concentration that dissolves in the medium under given conditions. Read a low solubility as little dissolved substance.

Source of the values: ChEMBL document CHEMBL2062403, “Disulfide prodrugs of albitiazolium (T3/SAR97276): synthesis and biological activities” (J Med Chem, 2012).
